Laboratory results from ChEMBL document CHEMBL1126940, “Synthesis and dopamine receptor modulating activity of lactam conformationally constrained analogues of Pro-Leu-Gly-NH2” (J Med Chem, 1993).
Residues, ends and D or L forms follow the SMILES beside them.

Legend:
[1] = biological target: T1, Dopamine receptor (Bos taurus) (UniProt Q95136+P20288); experiment: In vitro ability to enhance the binding of [3H]ADTN to dopamine receptor obtained from bovine caudate membranes at a concentration of 10E-4 M
Summary of the method: (§1)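 Striatal synaptosomal membranes from bovine caudate incubated with [3H]ADTN with or without (control) peptide at 10^-12–10^-4 M, in triplicate, 37°C for 10 min, no preincubation; filtered, filters counted by liquid scintillation. Nonspecific binding defined with 10 μM (+)-butaclamol. Result expressed as percent enhancement over control; average ± SEM of three or four experiments; unpaired t-test on dpm.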

[2] = biological target: T1, Dopamine receptor (Bos taurus); experiment: In vitro ability to enhance the binding of [3H]ADTN to dopamine receptor obtained from bovine caudate membranes at a concentration of 10E-5 M; summary of the method: as §1
[3] = biological target: T1, Dopamine receptor (Bos taurus); experiment: In vitro ability to enhance the binding of [3H]ADTN to dopamine receptor obtained from bovine caudate membranes at a concentration of 10E-6 M; summary of the method: as §1
[4] = biological target: T1, Dopamine receptor (Bos taurus); experiment: In vitro ability to enhance the binding of [3H]-ADTN to dopamine receptor obtained from bovine caudate membranes at a concentration of 10E-7 M; summary of the method: as §1
[5] = biological target: T1, Dopamine receptor (Bos taurus); experiment: In vitro ability to enhance the binding of [3H]ADTN to dopamine receptor obtained from bovine caudate membranes at a concentration of 10E-8 M; summary of the method: as §1
[6] = biological target: T1, Dopamine receptor (Bos taurus); experiment: In vitro ability to enhance the binding of [3H]ADTN to dopamine receptor obtained from bovine caudate membranes at a concentration of 10E-9 M; summary of the method: as §1
[7] = biological target: T1, Dopamine receptor (Bos taurus); experiment: In vitro ability to enhance the binding of [3H]ADTN to dopamine receptor obtained from bovine caudate membranes at a concentration of 10E-10 M; summary of the method: as §1
[8] = biological target: T1, Dopamine receptor (Bos taurus); experiment: In vitro ability to enhance the binding of [3H]-ADTN to dopamine receptor obtained from bovine caudate membranes at a concentration of 10E-11 M; summary of the method: as §1
[9] = biological target: T1, Dopamine receptor (Bos taurus); experiment: In vitro ability to enhance the binding of [3H]ADTN to dopamine receptor obtained from bovine caudate membranes at a concentration of 10E-12 M; summary of the method: as §1

Increase [1] [%]	Increase [2] [%]	Increase [3] [%]	Increase [4] [%]	Increase [5] [%]	Increase [6] [%]	Increase [7] [%]	Increase [8] [%]	Increase [9] [%]	Compound
17	27	61	38	35	30	15	8	–	NC(=O)CN1CCCC[C@@H](NC(=O)C2CCCN2)C1=O (some centres not stated)
–	18	43	16	11	4	3	4	2	NC(=O)CN1CCC[C@@H](NC(=O)C2CCCN2)C1=O (some centres not stated)
13	33	38	42	13.5	4.6	3.3	5.5	4	NC(=O)CN1C(=O)C[C@H](NC(=O)C2CCCN2)C1=O (some centres not stated)
7	37	54	30	14	6.8	2.5	2	2	NC(=O)CN1OC[C@H](NC(=O)C2CCCN2)C1=O (some centres not stated)
9.5	22	27	8	5	3.9	2.5	–	1.5	NC(=O)CN1C[C@H](NC(=O)C2CCCN2)C1=O (some centres not stated)
–	–	27	–	–	–	–	–	–	CC(C)C[C@H](NC(=O)[C@@H]1CCCN1)C(=O)NCC(N)=O (H-Pro-Leu-Gly-NH2)

Compound	Increase [1] [%]	Increase [2] [%]	Increase [3] [%]	Increase [4] [%]	Increase [5] [%]	Increase [6] [%]	Increase [7] [%]	Increase [8] [%]	Increase [9] [%]
NC(=O)CN1CC[C@H](NC(=O)C2CCCN2)C1=O (some centres not stated)	1.4	1.6	2.8	5.6	9.2	23	24.4	12	2.2
